This excerpt belongs to a sample that is enriched for hits.
CHOP inh – CHOP inhibition in unfolded protein response | inhibition, % at 10 µM | AID 2732 | 3.8% of 220,000 active | CHO-K1 CHOP-promoter luciferase, tunicamycin-induced, 15-18 h;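 active means compounds that reduced the stress-induced luciferase reporter signal by more than about 70% of percent inhibition, limit read from the data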;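 further: 0% = tunicamycin plus vehicle and 100% = wells without tunicamycin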
UPR XBP1 act – adaptive UPR (XBP1) activation; CHO-XBP1 luciferase reporter, IRE1-XBP1 UPR activation, luminescence; percent of tunicamycin response, DMSO as zero; activation, % at 20 µM; 0.33% of 330,000 active;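 active means versus positive control, 20 µM dose yields 30% or more activation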;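 further: 100% = tunicamycin at 10 µg/mL and 0% = DMSO only wells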
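Assay system: IRE1-XBP1 luciferase reporter CHO line. Input: 1000 cells/well. Buffer or medium: F12 with 10% serum. Doses: 20 µM, 1% DMSO. Times: overnight seeding at 37 °C, 6 h compound treatment at 37 °C. Technique: Steady-Glo luciferase glow luminescence, 10 min after reagent addition.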
UPR CHOP act – activators of apoptotic arm of unfolded protein response (CHOP) | CHO-CHOP luciferase reporter, UPR activation, luminescence; percent of tunicamycin response over DMSO baseline | activation, % at 10 µM | 0.34% of 330,000 active | AID 449763;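 active means at 10 µM dose, activation of 40% or more, normalized to positive control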;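 further: 100% = tunicamycin at 10 µg/mL and 0% = DMSO alone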
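measured by = luciferase luminescence | assay system = CHO-CHOP cells, stable luciferase reporter of PERK-eIF2a-CHOP signalling | amount = 500 reporter cells seeded per well | timing = 6 h compound exposure at 37 °C after overnight seeding | controls = positive tunicamycin 10 µg/mL, negative DMSO alone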
Fh CTSL1 inh – cathepsin L1 inhibition, PFM18AAP counter-screen | AID 1906 | recombinant F. hepatica cathepsin L1, Z-Leu-Arg-MCA fluorescence | inhibition, % at 5.96 µM | 0.49% of 300,000 active;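 active means inhibition above the mean of all tested compounds plus 3 SD, set per screening campaign, cut at about 17% in these data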;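 further: 0% = plate median of test compound wells and 100% = 1 µM Z-Phe-Ala-diazomethylketone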
UCH37 inh – human UCH37 deubiquitinating enzyme inhibition; Q9Y5K5; purified proteasome/UCH37, Ub-AMC cleavage fluorescence; inhibition, % (no concentration beside the values); AID 588478; 0.33% of 330,000 active;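 active means mean inhibition over replicate wells above about 20%, limit read from the data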;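 further: 0% = compound-free wells with enzyme and 100% = wells lacking proteasome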
Target sequence (Q9Y5K5 whole entry, looked up): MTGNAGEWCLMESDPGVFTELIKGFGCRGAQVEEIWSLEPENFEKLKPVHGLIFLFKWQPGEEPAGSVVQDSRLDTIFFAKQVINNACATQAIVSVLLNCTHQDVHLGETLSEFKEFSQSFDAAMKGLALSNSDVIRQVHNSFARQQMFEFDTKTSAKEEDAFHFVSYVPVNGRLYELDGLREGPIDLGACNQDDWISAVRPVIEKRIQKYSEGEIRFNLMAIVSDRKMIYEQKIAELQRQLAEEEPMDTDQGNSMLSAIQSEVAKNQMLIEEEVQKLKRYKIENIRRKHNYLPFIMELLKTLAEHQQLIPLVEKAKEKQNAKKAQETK
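Assay system: Proteasome-bound UCH37. Buffer or medium: pH 7.4 Tris-HCl (50 mM) with ovalbumin, ATP-MgCl2, DTT. Incubation: 30 min preincubation with enzyme, 25 min cleavage at room temperature. Measured by: fluorescence, ex 355 nm, em 460 nm. Read-out basis: percent inhibition. Control set: wells without proteasome as full block, compound-free enzyme plus substrate as uninhibited.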
Starred values were filed as active, the others as inactive; . = no result given.

SMILES	CHOP inh	UPR XBP1 act	UPR CHOP act	Fh CTSL1 inh	UCH37 inh
O=C(NNC(=O)C12CC3CC(CC(C3)C1)C2)c1ccccc1O	.	-1	2	.	-6
NS(=O)(=O)c1ccc(Oc2ccc(S(N)(=O)=O)cc2)cc1	-14	1	0	17*	2
O=[N+]([O-])c1ccccc1N/N=C/c1cccc(O)c1O	71*	-1	11	4	.
O=C(CNC(=O)c1ccc(Cl)cc1)OCn1nnc2ccccc2c1=O	.	-2	-1	.	-1
CC(C)c1ccc(C=NNC(=O)C2CCCC2)cc1	.	.	.	.	4
O=S(=O)(NCc1ccc2c(c1)OCO2)c1cccc(F)c1	.	0	0	.	2
Cc1csc(NC(=O)C(CC(C)C)NS(=O)(=O)c2ccc3c(c2)oc(=O)n3C)n1 (stereo not drawn)	97*	1	2	4	2
CCOC(=O)C(=O)N1CCN(c2nc(-c3ccc(Cl)cc3)cs2)CC1	.	-5	-1	-1	3
CCN1C(=O)CSC1=NC1C2CC3CC(C2)CC1C3 (stereo not drawn)	76*	-2	-3	2	0
O=C1CC(c2cccc(Br)c2)c2cc3c(cc2N1)CCC3 (stereo not drawn)	108*	3	1	1	1
Cn1c2ccccc2c(=O)c2c(=O)n(Cc3ccco3)c(-c3ccc(C(C)(C)C)cc3)nc21	89*	0	3	-2	6
COc1cc(NC(=O)c2cccs2)c(C(=O)OCC(=O)NCc2ccccc2)cc1OC	87*	4	-1	2	-140
O=C(O)c1ccc(-c2ccc(C=NNc3ccc([N+](=O)[O-])cc3)o2)cc1	.	.	.	.	-16
COc1ccc(C=NNC(=O)CCOc2ccccc2C)cc1OC	.	.	.	.	3
COc1cc2nc(Cl)nc(N3CCCCC3)c2cc1OC	4	4	-2	-1	6
O=C(CSc1nc(-c2ccccc2F)nc2nc[nH]c12)Nc1c(Cl)cc(Cl)cc1Cl	-20	-3	1	1	1
CC1=CC2=NC(=O)/C(=C\c3ccc(-c4ccc(Cl)cc4)o3)C(=N)N2O1	93*	.	.	.	.
CC(=NNc1nncc2ccccc12)c1ccc(Cl)c([N+](=O)[O-])c1	.	.	.	.	5
C=CCOc1nc2c(c(=O)n(C)c(=O)n2C)n1Cc1c(Cl)cccc1Cl	86*	4	-2	-3	0
CCc1c(C#N)c(SCCC(=O)Nc2ccc(C)cc2)nc2c1C(=O)CC(C)(C)C2	85*	-6	-4	5	0
Cc1ccc(Cl)cc1N1CCN(C(=O)Cc2cn(C)c3ccccc23)CC1	61	2	2	-2	2
COC(=O)COc1ccc(C(c2c(C)[nH][nH]c2=O)c2c(C)[nH][nH]c2=O)cc1	.	-2	-1	.	5
COc1cccc(/C=N/NC(=O)c2ccc([N+](=O)[O-])cc2Cl)c1O	70*	-2	0	5	.
Cc1[nH]nc2c1C1(CCN(C(=O)OCc3ccccc3)CC1)C(C#N)=C(N)O2	73*	-2	-2	-8	1
COc1ccc(OC)c(NC(=O)c2ccc(Cl)cc2)c1	-11	4	0	49*	5
SMILES	CHOP inh	UPR XBP1 act	UPR CHOP act	Fh CTSL1 inh	UCH37 inh
CCCCSc1nc(C)cc(SCC(=O)N/N=C/c2cccc(OC)c2O)n1	75*	3	-2	7	.
CC(CCc1ccc2c(c1)OCO2)=NNC(=O)c1ccccc1	.	.	.	.	5
O=C(C(=O)c1ccc(O)c(O)c1)c1ccc(O)c(O)c1	.	.	.	.	24*
CN(C)C(=O)CCc1nc(-c2ccc(C(C)(C)C)cc2)no1	44	-4	2	2	1
CN(C)C/C(Cl)=C(\Cl)c1ccccc1	77*	-6	0	-2	1
Cc1cccc(NC(=O)c2ccccc2NC(=O)C2CCCCC2)c1C	78*	-4	-2	-1	0
Cc1ccc(NC(=O)NCC2CCN(Cc3cccc(Cl)c3)CC2)cc1Cl	89*	-3	2	-1	3
Cc1ccc2nc(C)c(=NO)c(C)nc2c1	.	.	.	.	0
CCOc1ccc(NC(=O)C2CCCN(S(=O)(=O)c3cccc4nsnc34)C2)cc1 (stereo not drawn)	74*	-4	-1	5	2
COc1cc(-c2nc3ccc4ccccc4c3c3c2CCC3)cc(OC)c1OC	57	-2	0	7	-29
CN1C(=O)c2cccc(NCCCCCCN3C(=O)c4ccccc4C3=O)c2C1=O	71*	-2	2	2	-55
O=C(CON=Cc1ccc(Cl)cc1Cl)NNC(=O)c1ccc(Cl)cc1Cl	.	.	.	.	-1
O=C(CN1C(=O)C2C3C=CC(C3)C2C1=O)N1CC(=O)N(CCc2ccccc2)C(=O)C1 (stereo not drawn)	74*	0	-5	-4	5
O=C(NCCc1ccccc1)C(=O)N/N=C/c1ccc2c(c1)OCO2	95*	6	0	10	.
O=C(Nc1cccc2c1C(=O)NC2=O)c1ccc(N2C(=O)CCC2=O)cc1	-15	-4	0	42*	-73
COc1ccc(-c2cn[nH]c2-c2ccc(OCc3ccc([N+](=O)[O-])cc3)cc2O)cc1	91*	-3	-2	1	2
Cc1cc(/C=C2\SC(=Nc3ccc(F)cc3)NC2=O)c(C)n1-c1ccc(S(N)(=O)=O)cc1	77*	4	-2	7	-1
COc1cc(CNc2nc(C)c([N+](=O)[O-])c(C)c2C#N)cc(OC)c1	71*	3	-2	1	3
Cc1ccc(C(=O)c2c3ccccc3[n+]([O-])n2CCC(=O)O)cc1	.	0	1	-3	1
CC(=NNC(=O)NC1CCCCC1)c1ccc(Cl)s1	.	.	.	.	0
Cc1cccc(OCCCC(=O)O)c1	21	0	-9	-4	7
O=C(NN=Cc1ccc(-c2ccc(Cl)c(C(=O)O)c2)o1)c1cc2c(ccc3ccccc32)o1	.	.	.	.	-208
O=C(CSc1ccccc1)Nc1ccc(-c2nc3ccccc3[nH]2)cc1	94*	10	3	-3	.
COc1ccc(/C=N/NC(=O)CCn2c3ccccc3c3ccccc32)cc1O	41	2	-1	4	.
CC1=CCCC2C(C=C(C)CC1)OC(=O)C2CN1CCCCC1 (stereo not drawn)	.	.	.	.	1
O=C(NCCC1=CCCCC1)C1CCN(S(=O)(=O)c2cnc[nH]2)CC1	52	1	0	0	20*
Cn1nnnc1N=N/C(=N/Nc1ccccc1)c1ccccc1	70*	5	6	2	.
Cc1cccc(C)c1OCc1nnc(SCC(=O)NCc2ccccc2)o1	47	-2	-3	21*	4
CCC(C)Oc1cccc(C(=O)Nc2ccccc2N2CCOCC2)c1 (stereo not drawn)	75*	1	1	1	4
